# According to ChEMBL document CHEMBL4118165, “Synthesis and kinetic evaluation of ethyl acrylate and vinyl sulfone derived inhibitors for human cysteine cathepsins” (Bioorg Med Chem Lett, 2018):
# Key:
# [1] = target: T1, Cathepsin K (Homo sapiens) (UniProt P43235); assay: Irreversible inhibition of human cathepsin K using Z-Leu-Arg-AMC as substrate assessed as ratio of Kinac/Ki after 10 to 80 mins by fluorimetric analysis
# T1 sequence (whole entry): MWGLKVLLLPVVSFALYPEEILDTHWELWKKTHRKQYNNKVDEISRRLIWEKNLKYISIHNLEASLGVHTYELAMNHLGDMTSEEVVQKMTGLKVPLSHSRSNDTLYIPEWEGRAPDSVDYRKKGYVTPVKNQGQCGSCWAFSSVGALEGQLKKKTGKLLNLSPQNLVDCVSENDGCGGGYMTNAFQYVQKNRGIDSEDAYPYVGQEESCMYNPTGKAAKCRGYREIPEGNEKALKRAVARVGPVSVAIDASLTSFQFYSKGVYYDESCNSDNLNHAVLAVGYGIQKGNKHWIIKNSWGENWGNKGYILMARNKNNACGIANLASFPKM
# [2] = target: Cathepsin B (Homo sapiens) (UniProt P07858); assay: Irreversible inhibition of human cathepsin B using Z-Arg-Arg-pNA as substrate assessed as ratio of Kinac/Ki after 10 to 80 mins by photometric analysis
# [3] = target: Procathepsin L (Homo sapiens) (UniProt P07711); assay: Irreversible inhibition of human cathepsin L using Z-Phe-Arg-pNA as substrate by photometric analysis; conditions: TDE = time-dependent effect
# [4] = target: Cathepsin S (Homo sapiens) (UniProt P25774); assay: Irreversible inhibition of human cathepsin S using Z-Phe-Arg-AMC as substrate by fluorimetric analysis; conditions: TDE = time-dependent effect
# In short: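 Human cathepsin S monitored fluorimetrically (ex 360, em 440 nm) at 25 °C, pH 6.0. […] Progress curves were fitted non-linearly for kobs, and kinac/Ki was calculated including the [S]/Km competition term.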
# [5] = target: Procathepsin L (Homo sapiens) (UniProt P07711); assay: Irreversible inhibition of human cathepsin L using Z-Phe-Arg-pNA as substrate assessed as ratio of Kinac/Ki after 10 to 80 mins by photometric analysis
# [6] = target: T1, Cathepsin K (Homo sapiens); assay: Irreversible inhibition of human cathepsin K using Z-Leu-Arg-AMC as substrate by fluorimetric analysis; conditions: TDE = time-dependent effect
# [7] = target: Cathepsin S (Homo sapiens) (UniProt P25774); assay: Irreversible inhibition of human cathepsin S using Z-Phe-Arg-AMC as substrate assessed as ratio of Kinac/Ki after 10 to 80 mins by fluorimetric analysis
# [8] = target: Cathepsin B (Homo sapiens) (UniProt P07858); assay: Irreversible inhibition of human cathepsin B using Z-Arg-Arg-pNA as substrate by photometric analysis; conditions: TDE = time-dependent effect
# In short: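 Human cathepsin B assayed photometrically at 405 nm, 37 °C, pH 6.0. […] Progress curves were fitted by non-linear regression to get kobs, and kinac/Ki was derived with correction for substrate competition ([S]/Km).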
# Sequence of Cathepsin S (Homo sapiens) (P25774 115-331 limits assumed): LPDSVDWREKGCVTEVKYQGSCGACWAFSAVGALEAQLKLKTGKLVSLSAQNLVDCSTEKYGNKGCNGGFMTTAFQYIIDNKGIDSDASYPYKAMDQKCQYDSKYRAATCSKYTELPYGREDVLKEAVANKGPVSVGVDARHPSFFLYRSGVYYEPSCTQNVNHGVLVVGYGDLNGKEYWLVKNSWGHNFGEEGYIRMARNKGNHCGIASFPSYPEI
# Sequence of Procathepsin L (Homo sapiens) (P07711 114-333 limits assumed): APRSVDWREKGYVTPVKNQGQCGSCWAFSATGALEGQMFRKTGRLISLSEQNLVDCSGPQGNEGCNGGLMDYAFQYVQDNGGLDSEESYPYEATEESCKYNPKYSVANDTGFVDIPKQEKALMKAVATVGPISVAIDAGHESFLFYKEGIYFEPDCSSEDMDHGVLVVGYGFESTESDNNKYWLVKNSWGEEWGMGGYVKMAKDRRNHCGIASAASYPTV
SMILES,Ratio [1],Ratio [2],inhibition [3],inhibition [4],Ratio [5],inhibition [6],Ratio [7],inhibition [8]
CC(C)(C)OC(=O)NCCC(=O)N[C@@H](Cc1ccccc1)C(=O)NC/C=C/S(=O)(=O)c1ccccc1,2230 M⁻¹ s⁻¹,214 M⁻¹ s⁻¹,Tde,Tde,12800 M⁻¹ s⁻¹,Tde,13100 M⁻¹ s⁻¹,Tde
CCOC(=O)/C=C/CNC(=O)[C@H](CC(C)C)NC(=O)OC(C)(C)C,11600 M⁻¹ s⁻¹,3090 M⁻¹ s⁻¹,Tde,Tde,1280 M⁻¹ s⁻¹,Tde,6600 M⁻¹ s⁻¹,Tde
CCOC(=O)/C=C/CNC(=O)[C@H](CC(C)C)NC(=O)CCNC(=O)OC(C)(C)C,2890 M⁻¹ s⁻¹,248 M⁻¹ s⁻¹,Tde,Tde,554 M⁻¹ s⁻¹,Tde,2590 M⁻¹ s⁻¹,Tde
CCOC(=O)/C=C/CNC(=O)[C@H](Cc1ccccc1)NC(=O)CCNC(=O)OC(C)(C)C,759 M⁻¹ s⁻¹,2660 M⁻¹ s⁻¹,Tde,Tde,3540 M⁻¹ s⁻¹,Tde,879 M⁻¹ s⁻¹,Tde
CCOC(=O)/C=C/CNC(=O)[C@H](Cc1ccccc1)NC(=O)COCCOCCNC(=O)OC(C)(C)C,297 M⁻¹ s⁻¹,348 M⁻¹ s⁻¹,Tde,Tde,652 M⁻¹ s⁻¹,Tde,557 M⁻¹ s⁻¹,Tde
CC(C)C[C@H](NC(=O)COCCOCCNC(=O)OC(C)(C)C)C(=O)NC/C=C/S(=O)(=O)c1ccccc1,25.5 M⁻¹ s⁻¹,150 M⁻¹ s⁻¹,Tde,Tde,3310 M⁻¹ s⁻¹,Tde,11900 M⁻¹ s⁻¹,Tde
CC(C)C[C@H](NC(=O)CCNC(=O)OC(C)(C)C)C(=O)NC/C=C/S(=O)(=O)c1ccccc1,12500 M⁻¹ s⁻¹,58.3 M⁻¹ s⁻¹,Tde,Tde,671 M⁻¹ s⁻¹,Tde,30600 M⁻¹ s⁻¹,Tde
CCOC(=O)/C=C/CNC(=O)[C@H](Cc1ccccc1)NC(=O)OC(C)(C)C,752 M⁻¹ s⁻¹,3660 M⁻¹ s⁻¹,Tde,Tde,1120 M⁻¹ s⁻¹,Tde,525 M⁻¹ s⁻¹,Tde
CC(C)(C)OC(=O)N[C@@H](Cc1ccccc1)C(=O)NC/C=C/S(=O)(=O)c1ccccc1,1320 M⁻¹ s⁻¹,378 M⁻¹ s⁻¹,Tde,Tde,5880 M⁻¹ s⁻¹,Tde,7960 M⁻¹ s⁻¹,Tde
CC(C)C[C@H](NC(=O)OC(C)(C)C)C(=O)NC/C=C/S(=O)(=O)c1ccccc1,18300 M⁻¹ s⁻¹,85.1 M⁻¹ s⁻¹,Tde,Tde,879 M⁻¹ s⁻¹,Tde,28400 M⁻¹ s⁻¹,Tde
